According to ChEMBL document CHEMBL1145161, “Inhibitors of Trypanosoma cruzi trypanothione reductase revealed by virtual screening and parallel synthesis” (J Med Chem, 2005):
pKi: −log10 of the molar value.

Assays:
[1] = molecular target: Trypanothione reductase (Trypanosoma cruzi) (UniProt P28593); test: Inhibitory activity (100 uM) against recombinant Trypanosoma cruzi trypanothione reductase was determined in presence of Trypanothione disulfide (110 uM)
How it was run: (§1)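 Recombinant T. cruzi TR, 10–15 mU, in 40 mM Hepes, 1 mM EDTA, pH 7.5, 25 °C, 100 μM NADPH; activity at fixed TS2 (40 or 110 μM) without and with 100 μM inhibitor; TS2 starts reaction, A340 decrease monitored; DMSO controls where needed. Inhibitor stocks 4 mM in DMSO or water.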

[2] = molecular target: Trypanothione reductase (Trypanosoma cruzi) (UniProt P28593); test: Inhibitory activity (100 uM) against recombinant Trypanosoma cruzi trypanothione reductase was determined in presence of Trypanothione disulfide (40 uM); how it was run: as §1
[3] = molecular target: Trypanothione reductase (Trypanosoma cruzi) (UniProt P28593); test: (§2) Inhibitory constant against recombinant Trypanosoma cruzi trypanothione reductase was determined photometrically at 25 degree C in TR assay buffer (40 mM Hepes, 1 mM EDTA, pH 7.5)
How it was run: (§3)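 Spectrophotometric TR assay at 25 °C, 40 mM Hepes, 1 mM EDTA, pH 7.5; 100 μM NADPH, 10–15 mU TR; reaction started with TS2, A340 decrease followed. TS2 varied at several fixed inhibitor concentrations (e.g. 5, 10, 20 μM); Ki from slopes and x-axis intercepts of Lineweaver–Burk plots, Dixon plots also used; data at least in duplicate.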

[4] = molecular target: T1, Glutathione reductase, mitochondrial (Homo sapiens) (UniProt P00390); test: (§4) Inhibitory constant against human glutathione reductase
T1 sequence (whole entry): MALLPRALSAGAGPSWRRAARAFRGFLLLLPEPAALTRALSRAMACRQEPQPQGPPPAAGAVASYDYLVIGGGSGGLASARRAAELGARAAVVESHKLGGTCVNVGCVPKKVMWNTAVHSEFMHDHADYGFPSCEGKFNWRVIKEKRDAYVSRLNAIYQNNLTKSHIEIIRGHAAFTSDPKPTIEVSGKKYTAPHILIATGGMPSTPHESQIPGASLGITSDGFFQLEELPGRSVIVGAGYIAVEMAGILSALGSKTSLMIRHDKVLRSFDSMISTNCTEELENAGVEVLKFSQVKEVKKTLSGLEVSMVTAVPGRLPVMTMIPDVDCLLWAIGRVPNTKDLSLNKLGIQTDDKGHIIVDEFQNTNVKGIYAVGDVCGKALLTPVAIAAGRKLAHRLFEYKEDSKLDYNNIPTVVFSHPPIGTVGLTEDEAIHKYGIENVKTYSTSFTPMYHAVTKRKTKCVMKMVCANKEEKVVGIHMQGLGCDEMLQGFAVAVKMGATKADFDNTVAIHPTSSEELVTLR
How it was run: (§5)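 Human GR kinetics in phosphate/KCl/EDTA buffer pH 6.9 at 25 °C, 100 μM NADPH, 5–10 mU GR; GSSG varied (40–1000 μM) at two fixed inhibitor levels, 120 and 240 μM; DMSO controls.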

[5] = molecular target: T1, Glutathione reductase, mitochondrial (Homo sapiens); test: Inhibitory activity against human Glutathione reductase relative to GSSG (100 uM)
Trypanothione reductase [6] = molecular target: T2, Trypanothione reductase (Trypanosoma cruzi, UniProt P28593); test: as §2; how it was run: as §3
T2 sequence (P28593 whole entry): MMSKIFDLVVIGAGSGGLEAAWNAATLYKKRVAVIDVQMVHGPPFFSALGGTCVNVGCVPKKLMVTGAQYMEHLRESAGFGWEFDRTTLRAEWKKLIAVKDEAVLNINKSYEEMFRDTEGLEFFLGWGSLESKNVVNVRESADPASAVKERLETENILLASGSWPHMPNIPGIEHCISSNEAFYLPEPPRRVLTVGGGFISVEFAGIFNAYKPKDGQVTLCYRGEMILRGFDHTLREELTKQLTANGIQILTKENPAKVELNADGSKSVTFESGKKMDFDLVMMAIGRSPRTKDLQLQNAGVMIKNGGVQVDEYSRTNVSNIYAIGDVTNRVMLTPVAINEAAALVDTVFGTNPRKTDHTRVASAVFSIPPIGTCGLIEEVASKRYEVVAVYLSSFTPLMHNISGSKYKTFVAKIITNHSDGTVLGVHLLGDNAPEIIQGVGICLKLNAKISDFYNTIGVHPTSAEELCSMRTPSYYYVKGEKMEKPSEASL

[7] = molecular target: T3, Glutathione reductase, mitochondrial (Homo sapiens, UniProt P00390); test: as §4; how it was run: as §5
T3 sequence (P00390 whole entry): T1 sequence (whole entry)

[8] = molecular target: T1, Glutathione reductase, mitochondrial (Homo sapiens); test: Percent inhibition of human glutathione reductase at 100 uM relative to 100 uM GSSG
Trypanothione reductase [9] = molecular target: T2, Trypanothione reductase; test: Competitive inhibitory constant against recombinant Trypanosoma cruzi trypanothione reductase was determined photometrically at 25 degree C in TR assay buffer (40 mM Hepes, 1 mM EDTA, pH 7.5); how it was run: as §3

Chain of Trypanothione reductase (Trypanosoma cruzi) (P28593 whole entry, looked up): as the sequence (P28593 whole entry) above

Compound: N=C(NCCCCCCCCNC(=N)c1cccs1)c1cccs1
- inhibition [1]: < 10%
- inhibition [2]: 15%

Compound: COc1cc(C(=N)NCCCCCCCCN=C(N)c2ccc(OCc3ccccc3)c(OC)c2)ccc1OCc1ccccc1
- Ki' [3]: 47 µM
- inhibition [1]: 85%
- inhibition [2]: 92%

Compound: CN1CCN(CC/N=C(\N)c2ccc3[nH]ccc3c2)CC1
- inhibition [1]: 31%
- inhibition [2]: 39%

Compound: CN1CCN(CCC/N=C(\N)c2cccs2)CC1
- inhibition [1]: < 10%
- inhibition [2]: < 10%

Compound: N=C(Nc1ccc(Oc2ccc(NC(=N)c3cccs3)cc2)cc1)c1cccs1
- inhibition [1]: 12%
- inhibition [2]: 11%

Compound: N=C(NCCCCCCNC(=N)NC(=N)Nc1ccc(Cl)cc1)NC(=N)Nc1ccc(Cl)cc1
- Ki' [4]: 210 µM

Compound: N=C(NC1CCC(CC2CCC(NC(=N)c3cnccn3)CC2)CC1)c1cnccn1 (stereo not given)
- inhibition [1]: < 10%
- inhibition [2]: < 10%

Compound: COc1cc(C(=N)Nc2ccc(Oc3ccc(NC(=N)c4ccc(OCc5ccccc5)c(OC)c4)cc3)cc2)ccc1OCc1ccccc1
- Ki' [3]: 22 µM
- inhibition [1]: 90%
- inhibition [2]: 95%
- inhibition [5]: 45%

Compound: N=C(NCCOCCOCCNC(=N)c1cccs1)c1cccs1
- inhibition [1]: < 10%
- inhibition [2]: 14%

Compound: N=C(NCCc1cccnc1)c1cccs1
- inhibition [1]: < 10%
- inhibition [2]: < 10%

Compound: COc1cc(C(=N)NCCCCCCCCNC(=N)c2ccc(OCc3ccccc3)c(OC)c2)ccc1OCc1ccccc1
- pKi (Trypanothione reductase [6]): 5.30

Compound: CN1CCN(CCC/N=C(\N)c2sccc2Br)CC1
- inhibition [1]: < 10%
- inhibition [2]: < 10%

Compound: [H]/N=C(\N/C(=N/[H])NCCCCCCNC(=N)NC(=N)Nc1ccc(Cl)cc1)Nc1ccc(Cl)cc1 [CHLORHEXIDINE]
- pKi (Trypanothione reductase [6]): 5.70
- pKi [7]: 3.72

Compound: N=C(NCCc1cccnc1)c1sccc1Br
- inhibition [1]: 15%
- inhibition [2]: 14%

Compound: COc1cc(C(=N)NC2CCC(CC3CCC(/N=C(\N)c4ccc(OCc5ccccc5)c(OC)c4)CC3)CC2)ccc1OCc1ccccc1 (stereo not given)
- inhibition [8]: 35%
- Ki' [3]: 16 µM
- inhibition [1]: 97%
- pKi (Trypanothione reductase [6]): 5.70
- inhibition [2]: 94%

Compound: N=C(CCCCCCCC(=N)NCC#Cc1ccccc1)NCC#Cc1ccccc1
- pKi (Trypanothione reductase [9]): 5.22
- inhibition [1]: 69%
- inhibition [2]: 80%
- inhibition [5]: 5%

Compound: COc1cc(C(N)=Nc2ccc(Oc3ccc(N=C(N)c4ccc(OCc5ccccc5)c(OC)c4)cc3)cc2)ccc1OCc1ccccc1
- pKi (Trypanothione reductase [6]): 5.70

Compound: N=C(NCCOCCOCCNC(=N)c1cnccn1)c1cnccn1
- inhibition [1]: < 10%
- inhibition [2]: 11%

Compound: N=C(NC1CCC(CC2CCC(NC(=N)c3cccs3)CC2)CC1)c1cccs1 (stereo not given)
- inhibition [1]: 16%
- inhibition [2]: 17%

Compound: O=C(Cc1cccc2ccccc12)NCCNC(=O)C1(NC(=O)C(=O)c2ccc([N+](=O)[O-])cc2)CCNCC1
- Ki' [3]: 8.5 µM
- pKi (Trypanothione reductase [6]): 5.21
